Measured values from ChEMBL document CHEMBL2311290 (J Med Chem, 2013).
The source made the active and inactive calls. The rule behind the calls is not given here.

Columns and labels:
[1] = molecular target: Coagulation factor XI (Homo sapiens) (UniProt P03951); test: Inhibition of human FXIa assessed as S-2366 hydrolysis at 250 uM after 10 mins by microplate reader analysis
Method in brief: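 Human FXIa at 0.765 nM final in pH 7.4 Tris buffer (150 mM NaCl, 0.1% PEG8000, 0.02% Tween80). It is preincubated 10 min at 37 °C with the agent or solvent, then 345 µM S-2366 is added. Initial rate of A405 increase gives residual activity relative to no-inhibitor control.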

Blood [2] = test: Anticoagulant activity in human whole blood assessed as maximum amplitude at 280 ug/ml by thromboelastography (reference value: 59 mm); format: functional
Method in brief: (§1)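 Thromboelastography in sodium-citrated human whole blood at 37 °C. 340 µL of blood containing 10 µL of the agent (or high-purity water) is added to a cup holding 20 µL of 200 mM CaCl2 stock, oscillating through 4°45′ at 0.1 Hz. Clot force on a central pin is recorded and read out as R, α, MA and G.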

Blood [3] = test: Anticoagulant activity in human whole blood assessed as angle alpha at 135 ug/ml by thromboelastography (reference value: 56.4 deg); format: functional; method in brief: as §1
Blood [4] = test: Anticoagulant activity in human whole blood assessed as maximum amplitude at 190 ug/ml by thromboelastography (reference value: 59 mm); format: functional; method in brief: as §1
Blood [5] = test: Anticoagulant activity in human whole blood assessed as clot formation time at 280 ug/ml by thromboelastography (reference value: 6.0 mins); format: functional; method in brief: as §1
Prothrombin = Prothrombin (Homo sapiens, UniProt P00734); test: Inhibition of human thrombin after 60 secs by spectrophotometry
Method in brief: (§2)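 Chromogenic substrate hydrolysis at pH 7.4 with at least six serially diluted concentrations of the agent. Residual activity is read spectrophotometrically and the IC50 is obtained from a dose–response fit. Substrate levels were set from its KM. Final enzyme/substrate: thrombin 6 nM/50 µM Spectrozyme TH; FXa 1.09 nM/125 µM; FXIIa 5 nM/125 µM; FIXa 89 nM/850 µM.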

Plasma [6] = test: Anticoagulant activity in human plasma assessed as concentration required to double […] prothrombin time; format: functional
Method in brief: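 Prothrombin time is a one-stage recalcification assay read on a fibrometer. 10 µL of the agent is made up to 100 µL with citrated human plasma and incubated 30 s at 37 °C. Clotting is started with 200 µL of prewarmed thromboplastin-D. A quadratic trend line of clotting time versus concentration gives the concentration that doubles clotting time. Water or organic vehicle serves as the blank.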

Plasma [7] = test: Ratio of concentration required to double clotting time for compound to enoxaparin in human plasma; format: functional
Blood [8] = test: Anticoagulant activity in human whole blood assessed as maximum amplitude at 135 ug/ml by thromboelastography (reference value: 59 mm); format: functional; method in brief: as §1
Bos taurus = species on record: Bos taurus; test: Inhibition of bovine chymotrypsin at 1.8 mg/ml after 60 secs by spectrophotometry
Blood [9] = test: Anticoagulant activity in human whole blood assessed as clot formation time at 20 ug/ml by thromboelastography (reference value: 6.0 mins); format: functional; method in brief: as §1
[10] = molecular target: T1, Serine protease 1 (Bos taurus) (UniProt P00760); test: Inhibition of bovine trypsin at 1.8 mg/ml after 60 secs by spectrophotometry
T1 sequence (whole entry): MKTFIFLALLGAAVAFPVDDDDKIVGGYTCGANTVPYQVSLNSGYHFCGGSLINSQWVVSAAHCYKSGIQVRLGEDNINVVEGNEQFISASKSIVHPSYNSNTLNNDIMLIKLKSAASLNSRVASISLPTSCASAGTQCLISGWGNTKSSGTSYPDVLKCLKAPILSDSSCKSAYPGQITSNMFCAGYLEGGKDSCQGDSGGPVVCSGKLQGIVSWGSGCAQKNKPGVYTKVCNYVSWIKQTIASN
Method in brief: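 Chromogenic substrate hydrolysis assay of bovine trypsin (72.5 ng/mL in the well) with 80 µM substrate, with substrate level chosen from its KM. Enzyme stock was in 50 mM Tris-HCl pH 7.4, 150 mM NaCl, 0.1% PEG8000, 0.02% Tween80. Fractional residual activity was read spectrophotometrically across at least six serial inhibitor dilutions to derive IC50.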

[11] = molecular target: Coagulation factor XI (Homo sapiens) (UniProt P03951); conditions: 3 uM
[12] = molecular target: T2, Coagulation factor XII (Homo sapiens) (UniProt P00748); test: (§3) Inhibition of FXIIa (unknown origin) after 60 secs by spectrophotometry; method in brief: as §2
T2 sequence (whole entry): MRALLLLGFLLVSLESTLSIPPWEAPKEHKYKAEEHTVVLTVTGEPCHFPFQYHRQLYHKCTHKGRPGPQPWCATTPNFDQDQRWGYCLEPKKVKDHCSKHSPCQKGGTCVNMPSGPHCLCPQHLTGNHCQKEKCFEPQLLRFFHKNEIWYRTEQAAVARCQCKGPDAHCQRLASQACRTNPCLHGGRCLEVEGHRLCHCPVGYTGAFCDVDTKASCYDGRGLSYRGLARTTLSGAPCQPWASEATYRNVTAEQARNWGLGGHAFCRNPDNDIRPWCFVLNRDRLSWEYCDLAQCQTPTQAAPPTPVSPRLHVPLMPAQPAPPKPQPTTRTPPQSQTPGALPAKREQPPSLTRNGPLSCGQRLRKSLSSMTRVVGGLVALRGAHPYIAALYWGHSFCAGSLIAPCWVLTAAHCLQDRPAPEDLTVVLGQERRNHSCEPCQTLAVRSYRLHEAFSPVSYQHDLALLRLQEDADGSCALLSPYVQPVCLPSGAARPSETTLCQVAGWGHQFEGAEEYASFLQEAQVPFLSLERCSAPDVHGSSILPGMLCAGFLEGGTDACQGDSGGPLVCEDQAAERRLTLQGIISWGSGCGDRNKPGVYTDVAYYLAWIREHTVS

Coagulation factor XII = molecular target: T3, Coagulation factor XII (Homo sapiens, UniProt P00748); test: as §3; method in brief: as §2
T3 sequence (P00748 whole entry): T2 sequence (whole entry)

Blood [13] = test: Anticoagulant activity in human whole blood assessed as angle alpha at 20 ug/ml by thromboelastography (reference value: 56.4 deg); format: functional; method in brief: as §1
Coagulation factor IX = Coagulation factor IX (Homo sapiens, UniProt P00740); test: Inhibition of human FIXa after 60 secs by spectrophotometry
Coagulation factor IX, sequence (P00740 47-191 limits assumed): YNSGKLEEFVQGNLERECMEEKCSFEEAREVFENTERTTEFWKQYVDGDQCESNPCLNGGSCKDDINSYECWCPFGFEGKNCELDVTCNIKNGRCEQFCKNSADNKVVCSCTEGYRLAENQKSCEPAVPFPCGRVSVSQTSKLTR
Coagulation factor IX, sequence (P00740 227-461 limits assumed): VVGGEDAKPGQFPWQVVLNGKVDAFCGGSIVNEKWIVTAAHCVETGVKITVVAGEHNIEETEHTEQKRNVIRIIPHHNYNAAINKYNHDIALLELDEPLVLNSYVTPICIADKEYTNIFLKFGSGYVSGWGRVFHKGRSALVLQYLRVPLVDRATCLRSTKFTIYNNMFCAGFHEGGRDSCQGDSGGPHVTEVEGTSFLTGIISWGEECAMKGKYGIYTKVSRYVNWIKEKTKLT

Blood [14] = test: Anticoagulant activity in human whole blood assessed as clot formation time at 135 ug/ml by thromboelastography (reference value: 6.0 mins); format: functional; method in brief: as §1
Plasma [15] = test: Anticoagulant activity in human plasma assessed as concentration required to double activated partial […] time; format: functional
Method in brief: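 Citrated pooled normal human plasma (90 µL) plus 10 µL of the test agent and 100 µL of prewarmed ellagic acid APTT reagent (0.2% ellagic acid). The mixture is incubated 4 min at 37 °C, then clotting is started with prewarmed 25 mM CaCl2 and read on a fibrometer. Clotting time versus concentration is fitted to a quadratic trend line to get the concentration that doubles it. Water or organic vehicle serves as the blank.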

[16] = molecular target: T4, Coagulation factor VII (Homo sapiens) (UniProt P08709); test: Inhibition of human FVIIa at 3.7 mg/ml after 60 secs by spectrophotometry
T4 sequence (whole entry): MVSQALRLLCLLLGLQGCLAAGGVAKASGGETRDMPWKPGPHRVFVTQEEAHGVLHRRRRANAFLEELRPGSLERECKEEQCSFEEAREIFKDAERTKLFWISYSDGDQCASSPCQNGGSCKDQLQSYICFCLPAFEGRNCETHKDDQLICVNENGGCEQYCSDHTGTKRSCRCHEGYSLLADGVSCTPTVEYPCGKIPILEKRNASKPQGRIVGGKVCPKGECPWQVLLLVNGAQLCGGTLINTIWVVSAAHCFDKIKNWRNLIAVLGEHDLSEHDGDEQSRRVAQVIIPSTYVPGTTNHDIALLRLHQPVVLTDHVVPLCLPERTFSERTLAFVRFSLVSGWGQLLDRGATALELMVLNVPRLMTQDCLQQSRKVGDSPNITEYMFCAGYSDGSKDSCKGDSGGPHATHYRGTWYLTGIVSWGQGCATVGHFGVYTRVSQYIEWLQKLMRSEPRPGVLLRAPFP
Method in brief: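 Chromogenic hydrolysis with at least six serial concentrations of the agent and spectrophotometric residual activity. Factor VIIa was 8 nM with 1000 µM Spectrozyme FVIIa plus 40 nM recombinant tissue factor. Bovine chymotrypsin was 500 ng/mL with 240 µM Spectrozyme CTY.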

Blood [17] = test: Anticoagulant activity in human whole blood assessed as maximum amplitude at 20 ug/ml by thromboelastography (reference value: 59 mm); format: functional; method in brief: as §1
Blood [18] = test: Anticoagulant activity in human whole blood assessed as clot formation time at 190 ug/ml by thromboelastography (reference value: 6.0 mins); format: functional; method in brief: as §1
Coagulation factor X = Coagulation factor X (Homo sapiens, UniProt P00742); test: Inhibition of human FXa after 60 secs by spectrophotometry
Coagulation factor X, sequence (P00742 41-179 limits assumed): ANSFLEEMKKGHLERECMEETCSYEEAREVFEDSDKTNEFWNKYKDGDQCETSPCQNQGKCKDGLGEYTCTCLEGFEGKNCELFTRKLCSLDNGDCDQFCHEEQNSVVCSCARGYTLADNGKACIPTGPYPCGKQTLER
Coagulation factor X, sequence (P00742 235-488 limits assumed): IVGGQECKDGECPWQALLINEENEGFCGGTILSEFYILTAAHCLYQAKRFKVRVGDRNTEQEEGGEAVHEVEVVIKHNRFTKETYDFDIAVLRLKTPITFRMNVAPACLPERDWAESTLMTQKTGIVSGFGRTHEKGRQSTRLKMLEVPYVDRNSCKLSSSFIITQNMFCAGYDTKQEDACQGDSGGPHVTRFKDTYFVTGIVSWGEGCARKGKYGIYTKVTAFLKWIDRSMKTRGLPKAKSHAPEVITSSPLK

Blood [19] = test: Anticoagulant activity in human whole blood assessed as angle alpha at 190 ug/ml by thromboelastography (reference value: 56.4 deg); format: functional; method in brief: as §1
[20] = molecular target: Coagulation factor XI (Homo sapiens) (UniProt P03951); test: Inhibition of human FXIa assessed as S-2366 hydrolysis at 300 uM after 10 mins by microplate reader analysis
Method in brief: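 Human FXIa (0.765 nM final) preincubated 10 min at 37 °C with inhibitor or solvent reference in pH 7.4 50 mM Tris-HCl, 150 mM NaCl, 0.1% PEG8000, 0.02% Tween80. S-2366 (345 µM) then added, and initial A405 rate read on a microplate reader. Residual activity is expressed relative to the no-inhibitor control. Highest concentration tested was 300 µM.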

Coagulation factor XI (Homo sapiens), sequence (P03951 19-387 limits assumed): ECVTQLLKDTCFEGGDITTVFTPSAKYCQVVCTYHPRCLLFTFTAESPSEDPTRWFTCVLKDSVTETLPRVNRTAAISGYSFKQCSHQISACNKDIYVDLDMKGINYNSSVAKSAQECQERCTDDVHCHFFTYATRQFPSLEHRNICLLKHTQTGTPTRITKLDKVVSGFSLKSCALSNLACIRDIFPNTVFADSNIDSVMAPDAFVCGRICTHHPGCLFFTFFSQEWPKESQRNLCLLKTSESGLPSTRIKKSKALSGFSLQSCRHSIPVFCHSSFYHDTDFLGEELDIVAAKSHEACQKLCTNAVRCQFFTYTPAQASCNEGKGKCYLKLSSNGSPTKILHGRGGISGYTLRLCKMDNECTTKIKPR
Coagulation factor XI (Homo sapiens), sequence (P03951 388-625 limits assumed): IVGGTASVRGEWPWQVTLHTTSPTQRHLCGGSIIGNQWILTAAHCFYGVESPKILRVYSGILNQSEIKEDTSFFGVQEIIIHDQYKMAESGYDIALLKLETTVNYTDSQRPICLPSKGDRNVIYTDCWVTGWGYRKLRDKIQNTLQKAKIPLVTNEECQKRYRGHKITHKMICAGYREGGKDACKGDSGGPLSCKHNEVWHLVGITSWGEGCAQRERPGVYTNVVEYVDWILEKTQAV

O=C(O)C1Cc2c(OS(=O)(=O)O)ccc(OS(=O)(=O)O)c2CN1C(=O)CCCCc1cc(OS(=O)(=O)O)ccc1OS(=O)(=O)O (centres undefined) was tested, and the inhibition [1] was “inactive”.

With O=C(O)C1Cc2cc(OS(=O)(=O)O)c(OS(=O)(=O)O)cc2CN1C(=O)CCc1cc(OS(=O)(=O)O)ccc1OS(=O)(=O)O (centres undefined) the inhibition [1] was “inactive”.

For O=C(O)C1Cc2c(OS(=O)(=O)O)ccc(OS(=O)(=O)O)c2CN1C(=O)CCCc1cc(OS(=O)(=O)O)ccc1OS(=O)(=O)O (centres undefined), the inhibition [1] was “inactive”.

In the case of O=C(O)C1Cc2c(OS(=O)(=O)O)ccc(OS(=O)(=O)O)c2CN1C(=O)CCc1cc(OS(=O)(=O)O)ccc1OS(=O)(=O)O (centres undefined), the inhibition [1] is reported as “inactive”.

For O=C(O)C1Cc2cc(OS(=O)(=O)O)c(OS(=O)(=O)O)cc2CN1C(=O)CCCc1cc(OS(=O)(=O)O)ccc1OS(=O)(=O)O (centres undefined), the inhibition [1] was “inactive”.

With O=C(OC[C@H]1O[C@@H](OC(=O)c2cc(OS(=O)(=O)[O-])c(O)c(OS(=O)(=O)[O-])c2)[C@H](OC(=O)c2cc(OS(=O)(=O)[O-])c(O)c(OS(=O)(=O)[O-])c2)[C@@H](OC(=O)c2cc(OS(=O)(=O)[O-])c(O)c(OS(=O)(=O)[O-])c2)[C@@H]1OC(=O)c1cc(OS(=O)(=O)[O-])c(O)c(OS(=O)(=O)[O-])c1)c1cc(OS(=O)(=O)[O-])c(O)c(OS(=O)(=O)[O-])c1.[Na+].[Na+].[Na+].[Na+].[Na+].[Na+].[Na+].[Na+].[Na+].[Na+] [sulfated pentagalloylglucoside] the Activity (Blood [2]) was 15.1 mm, the Activity (Blood [3]) was 30.6 degree and the Activity (Blood [4]) was 43.5 mm. The Time (Blood [5]) was 87.1 min, the IC50 (Prothrombin) was 622 µM and the 2PT (Plasma [6]) was 298 µg/mL. For the same compound, the Ratio (Plasma [7]) was 18, the Activity (Blood [8]) was 49.8 mm and the inhibition (Bos taurus) was “inactive”. The Time (Blood [9]) was 6.6 min, the inhibition [10] was “inactive” and the Efficacy [11] was 100%. The Efficacy [12] was 55.7%, the IC50 (Coagulation factor XII) was 131 µM and the Activity (Blood [13]) was 51.4 degree. For the same compound, the IC50 (Coagulation factor IX) was 582 µM, the Time (Blood [14]) was 22.8 min and the 2aPTT (Plasma [15]) was 96 µg/mL. The inhibition [16] was “inactive”, the Activity (Blood [17]) was 62 mm and the Time (Blood [18]) was 37.8 min. The IC50 (Coagulation factor X) was 136 µM and the Activity (Blood [19]) was 9.4 degree.

In the case of O=C(O)C1Cc2cc(OS(=O)(=O)O)c(OS(=O)(=O)O)cc2CN1C(=O)CCCCc1cc(OS(=O)(=O)O)ccc1OS(=O)(=O)O (centres undefined), the inhibition [1] is reported as “inactive”.

O=C(CCc1cc(OS(=O)(=O)O)ccc1OS(=O)(=O)O)N1CCc2cc(OS(=O)(=O)O)c(OS(=O)(=O)O)cc2C1 was tested, and the inhibition [1] was “inactive”.

In the case of COc1cc([C@H]2Oc3cc([C@H]4Oc5cc(OS(=O)(=O)O)cc(O)c5C(=O)[C@@H]4OS(=O)(=O)O)ccc3O[C@@H]2COS(=O)(=O)O)ccc1OS(=O)(=O)O, the inhibition [1] is reported as “inactive”.

In the case of O=C(/C=C/c1ccc(OS(=O)(=O)O)c(OS(=O)(=O)O)c1)O[C@@H]1C[C@](O)(C(=O)O)C[C@@H](OS(=O)(=O)O)[C@H]1OS(=O)(=O)O, the inhibition [1] is reported as “inactive”.

O=C(CCCc1cc(OS(=O)(=O)O)ccc1OS(=O)(=O)O)N1CCc2c(ccc(OS(=O)(=O)O)c2OS(=O)(=O)O)C1 was tested, and the inhibition [1] was “inactive”.

In the case of O=C(OC[C@H]1O[C@@H](OC(=O)c2cc(O)c(O)c(O)c2)[C@H](OC(=O)c2cc(O)c(O)c(O)c2)[C@@H](OC(=O)c2cc(O)c(O)c(O)c2)[C@@H]1OC(=O)c1cc(O)c(O)c(O)c1)c1cc(O)c(O)c(O)c1, the inhibition [20] is reported as “inactive”.
